Published values of several laboratories.
Compare with care: the assays were run in different laboratories.

SMILES	system	setting	Tmax [h]
CC(C)(Sc1ccncc1-c1ccc(C#N)c2ccccc12)C(=O)O	male human, plasma	oral, 5 mg, single dose, fed, healthy volunteers	1.25
NS(=O)(=O)NCCNc1nonc1C(=NO)Nc1ccc(F)c(Br)c1	human, plasma	oral, 500 mg, multiple doses, twice daily, steady state, patients	2
COc1cc(N2CCC(N3CCN(C)CC3)CC2)ccc1Nc1ncnc(Nc2ccccc2S(=O)(=O)C(C)C)n1	human, plasma	oral, 325 mg, multiple doses, patients	3.75
CCc1nc(C(N)=O)c(Nc2ccc(N3CCC(N4CCN(C)CC4)CC3)c(OC)c2)nc1NC1CCOCC1	human, plasma	oral, 200 mg, multiple doses, patients	5.92
c1cnc2ccc(Nc3nc(NC4CC4)c4nc[nH]c4n3)cc2c1	human, plasma	oral, 200 mg/m², patients	5.7
CCc1nc2c(C)cc(N3CCN(CC(=O)N4CC(O)C4)CC3)cn2c1N(C)c1nc(-c2ccc(F)cc2)c(C#N)s1	human, plasma	intravenous, 0.1 mg, fasted, healthy volunteers	0
CC(=O)Oc1ccccc1C(=O)O	human, plasma	oral, 650 mg, healthy volunteers	2.5
C=CC(=O)N(C)CCOc1c(N)ncnc1-c1cc(F)cc(NC(=O)c2ccc(C3CC3)cc2F)c1C	human, blood	oral, 5 mg, single dose, healthy volunteers	0.52
CC(C)(O)c1ccccc1-c1ccc2[nH]c(/C=C/c3ccc(C(F)(F)F)cc3)nc2c1	male human, plasma	oral, 50 mg, single dose, fasted	2.9
C[C@@H](Nc1cc(F)cc(F)c1)c1cc(C(=O)N(C)C)cc2c(=O)cc(N3CCOCC3)oc12	human, plasma	oral, 180 mg, single dose, patients	1.98
CC(C)n1cc(C#N)c2cc(-n3cc(C(=O)O)cn3)ccc21	human, plasma	oral, 600 mg, multiple doses, once daily, steady state	3.5
Cn1cc(-c2ccc(S(=O)(=O)[C@@H]3C[C@@H](C(=O)NC4(C#N)CC4)N(C(=O)C4(C(F)(F)F)CC4)C3)c(C(F)(F)F)c2)cn1	human, plasma	oral, 3 mg, single dose, fasted, healthy volunteers	5
COc1ccc([C@@H]2CN(C(=O)[C@@H](O)CO)C[C@@]2(C)[C@@H](C)O)cc1OC1CN(c2ccc(C)cn2)C1	human, plasma	oral, 1.5 mg, single dose, healthy volunteers	1
C[C@@]1(c2cc(NC(=O)c3ccc(C#N)cn3)ccc2F)C=CSC(N)=N1	human, plasma	oral, 10 mg, single dose	0.88
CO[C@@H]1[C@H](OC(=O)N2CC(CCN3CCOCC3)C2)CC[C@]2(CO2)[C@H]1[C@@]1(C)O[C@@H]1CC=C(C)C	human, plasma	subcutaneous, 4.8 mg, single dose, healthy volunteers	0.25
Cc1nc(NC(=O)N2CCC[C@H]2C(N)=O)sc1-c1ccnc(C(C)(C)C(F)(F)F)c1	human, plasma	oral, 400 mg, patients	2
COc1ccc(Oc2cc(N(C)CCOc3ccc(CC4SC(=O)NC4=O)cc3)ncn2)cc1 (stereo not shown)	male human, plasma	oral, 0.5 mg, multiple doses, once daily, steady state	0.67
CCOc1cc2ncc(C#N)c(Nc3ccc(OCc4ccccn4)c(Cl)c3)c2cc1NC(=O)/C=C/[C@H]1CCCN1C	human, plasma	oral, 80 mg, single dose	4.98
CCO[C@H]1CCN(Cc2c(OC)cc(C)c3[nH]ccc23)[C@H](c2ccc(C(=O)O)cc2)C1	human, plasma	oral, 25 mg, multiple doses, twice daily, patients	2
